Source: ChEMBL document CHEMBL1153726, “Synthesis and anticancer activity of sclerophytin-inspired hydroisobenzofurans” (Bioorg Med Chem Lett, 2009)

Key:
[1] = Antitumor activity against human KB3 cells after 96 hrs by MTT assay; assay type: functional, cell-based; conditions: KB3, 96 h
How it was run: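 Human KB-3 carcinoma cells exposed to increasing compound concentrations; viability read by MTT colorimetric assay after 96 h. Values are means of triplicate assays, expressed relative to untreated controls.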

HCT-116 = assay: Growth inhibition of human HCT116 cells at 10 uM after 96 hrs by MTT assay; assay type: functional; set-up: scale not given: the % may be the effect or the level left
MDA-MB-435 = assay: Growth inhibition of human MDA-MB-435 cells at 10 uM after 96 hrs by MTT assay; assay type: functional; set-up: scale not given: the % may be the effect or the level left
T47D = assay: Growth inhibition of human T47D cells at 10 uM after 96 hrs by MTT assay; assay type: functional; set-up: scale not given: the % may be the effect or the level left
EKVX = assay: Growth inhibition of human EKVX cells at 10 uM after 96 hrs by MTT assay; assay type: functional; set-up: scale not given: the % may be the effect or the level left
DU-145 = assay: Growth inhibition of human DU145 cells at 10 uM after 96 hrs by MTT assay; assay type: functional; set-up: scale not given: the % may be the effect or the level left
A549 = assay: Growth inhibition of human A549 cells at 10 uM after 96 hrs by MTT assay; assay type: functional; set-up: scale not given: the % may be the effect or the level left
NCI-H460 = assay: Growth inhibition of human NCI-H460 cells at 10 uM after 96 hrs by MTT assay; assay type: functional; set-up: scale not given: the % may be the effect or the level left
OVCAR-4 = assay: Growth inhibition of human OVCAR4 cells at 10 uM after 96 hrs by MTT assay; assay type: functional; set-up: scale not given: the % may be the effect or the level left
COLO 205 = assay: Growth inhibition of human COLO205 cells at 10 uM after 96 hrs by MTT assay; assay type: functional; set-up: scale not given: the % may be the effect or the level left
SK-MEL-28 = assay: Growth inhibition of human SK-MEL-28 cells at 10 uM after 96 hrs by MTT assay; assay type: functional; set-up: scale not given: the % may be the effect or the level left
PC-3 = assay: Growth inhibition of human PC3 cells at 10 uM after 96 hrs by MTT assay; assay type: functional; set-up: scale not given: the % may be the effect or the level left
ACHN = assay: Growth inhibition of human ACHN cells at 10 uM after 96 hrs by MTT assay; assay type: functional; set-up: scale not given: the % may be the effect or the level left
SK-MEL-2 = assay: Growth inhibition of human SK-MEL-2 cells at 10 uM after 96 hrs by MTT assay; assay type: functional; set-up: scale not given: the % may be the effect or the level left
SNB-19 = assay: Growth inhibition of human SNB19 cells at 10 uM after 96 hrs by MTT assay; assay type: functional; set-up: scale not given: the % may be the effect or the level left
CCRF-CEM = assay: Growth inhibition of human CCRF-CEM cells at 10 uM after 96 hrs by MTT assay; assay type: functional; set-up: scale not given: the % may be the effect or the level left
IGROV-1 = assay: Growth inhibition of human IGROV1 cells at 10 uM after 96 hrs by MTT assay; assay type: functional; set-up: scale not given: the % may be the effect or the level left
HOP-92 = assay: Growth inhibition of human HOP92 cells at 10 uM after 96 hrs by MTT assay; assay type: functional; set-up: scale not given: the % may be the effect or the level left
HOP-62 = assay: Growth inhibition of human HOP62 cells at 10 uM after 96 hrs by MTT assay; assay type: functional; set-up: scale not given: the % may be the effect or the level left
U-251 = assay: Growth inhibition of human U251 cells at 10 uM after 96 hrs by MTT assay; assay type: functional; set-up: scale not given: the % may be the effect or the level left
HCC 2998 = assay: Growth inhibition of human HCC2998 cells at 10 uM after 96 hrs by MTT assay; assay type: functional; set-up: scale not given: the % may be the effect or the level left
OVCAR-3 = assay: Growth inhibition of human OVCAR-3 cells at 10 uM after 96 hrs by MTT assay; assay type: functional; set-up: scale not given: the % may be the effect or the level left
UACC-257 = assay: Growth inhibition of human UACC257 cells at 10 uM after 96 hrs by MTT assay; assay type: functional; set-up: scale not given: the % may be the effect or the level left
MDA-MB-231 = assay: Growth inhibition of human MDA-MB-231 cells at 10 uM after 96 hrs by MTT assay; assay type: functional; set-up: scale not given: the % may be the effect or the level left
SR = assay: Growth inhibition of human SR cells at 10 uM after 96 hrs by MTT assay; assay type: functional; set-up: scale not given: the % may be the effect or the level left
LOX IMVI = assay: Growth inhibition of human LOXIMVI cells at 10 uM after 96 hrs by MTT assay; assay type: functional; set-up: scale not given: the % may be the effect or the level left
A498 = assay: Growth inhibition of human A498 cells at 10 uM after 96 hrs by MTT assay; assay type: functional; set-up: scale not given: the % may be the effect or the level left
UACC-62 = assay: Growth inhibition of human UACC62 cells at 10 uM after 96 hrs by MTT assay; assay type: functional; set-up: scale not given: the % may be the effect or the level left
NCI-H226 = assay: Growth inhibition of human NCI-H226 cells at 10 uM after 96 hrs by MTT assay; assay type: functional; set-up: scale not given: the % may be the effect or the level left
SF-268 = assay: Growth inhibition of human SF268 cells at 10 uM after 96 hrs by MTT assay; assay type: functional; set-up: scale not given: the % may be the effect or the level left
MDA-MB-468 = assay: Growth inhibition of human MDA-MB-468 cells at 10 uM after 96 hrs by MTT assay; assay type: functional; set-up: scale not given: the % may be the effect or the level left
[2] = Growth inhibition of human RPMI8266 cells at 10 uM after 96 hrs by MTT assay; assay type: functional; set-up: scale not given: the % may be the effect or the level left
NCI-H23 = assay: Growth inhibition of human NCI-H23 cells at 10 uM after 96 hrs by MTT assay; assay type: functional; set-up: scale not given: the % may be the effect or the level left
OVCAR-8 = assay: Growth inhibition of human OVCAR8 cells at 10 uM after 96 hrs by MTT assay; assay type: functional; set-up: scale not given: the % may be the effect or the level left
KM12 = assay: Growth inhibition of human KM12 cells at 10 uM after 96 hrs by MTT assay; assay type: functional; set-up: scale not given: the % may be the effect or the level left
NCI-H322M = assay: Growth inhibition of human NCI-H322M cells at 10 uM after 96 hrs by MTT assay; assay type: functional; set-up: scale not given: the % may be the effect or the level left
786-0 = assay: Growth inhibition of human 786-0 cells at 10 uM after 96 hrs by MTT assay; assay type: functional; set-up: scale not given: the % may be the effect or the level left
SW-620 = assay: Growth inhibition of human SW620 cells at 10 uM after 96 hrs by MTT assay; assay type: functional; set-up: scale not given: the % may be the effect or the level left
SK-MEL-5 = assay: Growth inhibition of human SK-MEL-5 cells at 10 uM after 96 hrs by MTT assay; assay type: functional; set-up: scale not given: the % may be the effect or the level left
TK-10 = assay: Growth inhibition of human TK10 cells at 10 uM after 96 hrs by MTT assay; assay type: functional; set-up: scale not given: the % may be the effect or the level left
SK-OV-3 = assay: Growth inhibition of human SKOV3 cells at 10 uM after 96 hrs by MTT assay; assay type: functional; set-up: scale not given: the % may be the effect or the level left
K562 = assay: Growth inhibition of human K562 cells at 10 uM after 96 hrs by MTT assay; assay type: functional; set-up: scale not given: the % may be the effect or the level left
[3] = Growth inhibition of human Hs 578T cells at 10 uM after 96 hrs by MTT assay; assay type: functional; set-up: scale not given: the % may be the effect or the level left
RXF 393 = assay: Growth inhibition of human RXF393 cells at 10 uM after 96 hrs by MTT assay; assay type: functional; set-up: scale not given: the % may be the effect or the level left
SF-539 = assay: Growth inhibition of human SF539 cells at 10 uM after 96 hrs by MTT assay; assay type: functional; set-up: scale not given: the % may be the effect or the level left
NCI/ADR-RES = assay: Growth inhibition of human NCI/ADR-RES cells at 10 uM after 96 hrs by MTT assay; assay type: functional; set-up: scale not given: the % may be the effect or the level left
HCT-15 = assay: Growth inhibition of human HCT15 cells at 10 uM after 96 hrs by MTT assay; assay type: functional; set-up: scale not given: the % may be the effect or the level left
MCF7 = assay: Growth inhibition of human MCF7 cells at 10 uM after 96 hrs by MTT assay; assay type: functional; set-up: scale not given: the % may be the effect or the level left
MOLT-4 = assay: Growth inhibition of human MOLT4 cells at 10 uM after 96 hrs by MTT assay; assay type: functional; set-up: scale not given: the % may be the effect or the level left
M14 = assay: Growth inhibition of human M14 cells at 10 uM after 96 hrs by MTT assay; assay type: functional; set-up: scale not given: the % may be the effect or the level left
OVCAR-5 = assay: Growth inhibition of human OVCAR5 cells at 10 uM after 96 hrs by MTT assay; assay type: functional; set-up: scale not given: the % may be the effect or the level left
Malme-3M = assay: Growth inhibition of human MALME-3M cells at 10 uM after 96 hrs by MTT assay; assay type: functional; set-up: scale not given: the % may be the effect or the level left
SN12C = assay: Growth inhibition of human SN12C cells at 10 uM after 96 hrs by MTT assay; assay type: functional; set-up: scale not given: the % may be the effect or the level left
BT-549 = assay: Growth inhibition of human BT549 cells at 10 uM after 96 hrs by MTT assay; assay type: functional; set-up: scale not given: the % may be the effect or the level left
SNB-75 = assay: Growth inhibition of human SNB75 cells at 10 uM after 96 hrs by MTT assay; assay type: functional; set-up: scale not given: the % may be the effect or the level left
NCI-H522 = assay: Growth inhibition of human NCI-H522 cells at 10 uM after 96 hrs by MTT assay; assay type: functional; set-up: scale not given: the % may be the effect or the level left
HT-29 = assay: Growth inhibition of human HT-29 cells at 10 uM after 96 hrs by MTT assay; assay type: functional; set-up: scale not given: the % may be the effect or the level left
HL-60(TB) = assay: Growth inhibition of human HL-60(TB) cells at 10 uM after 96 hrs by MTT assay; assay type: functional; set-up: scale not given: the % may be the effect or the level left
UO-31 = assay: Growth inhibition of human UO31 cells at 10 uM after 96 hrs by MTT assay; assay type: functional; set-up: scale not given: the % may be the effect or the level left

## C=C(C)[C@H]1CC=C(C)[C@@]2(O)[C@@H]1[C@H](c1cccc3ccccc13)O[C@@H]2C(=O)OC
[1]
  IC50: 10 µM

## C=C(C)[C@H]1CC=C(C)[C@@]2(O)[C@@H]1[C@H](c1ccc(Cl)cc1Cl)O[C@@H]2C(=O)OCC
HCT-116
  Activity: 84.08%
MDA-MB-435
  Activity: 107.24%
T47D
  Activity: 94.32%
EKVX
  Activity: 104.39%
DU-145
  Activity: 110.29%
A549
  Activity: 90.16%
NCI-H460
  Activity: 108.8%
OVCAR-4
  Activity: 93.31%
COLO 205
  Activity: 122.22%
SK-MEL-28
  Activity: 113.23%
PC-3
  Activity: 99.33%
ACHN
  Activity: 109.85%
[1]
  IC50: 3 µM
SK-MEL-2
  Activity: 106.54%
SNB-19
  Activity: 87.9%
CCRF-CEM
  Activity: 98.31%
IGROV-1
  Activity: 82.34%
HOP-92
  Activity: 94.71%
HOP-62
  Activity: 92.21%
U-251
  Activity: 103.59%
HCC 2998
  Activity: 108.86%
OVCAR-3
  Activity: 112.11%
UACC-257
  Activity: 94.54%
MDA-MB-231
  Activity: 101.68%
SR
  Activity: 82.5%
LOX IMVI
  Activity: 98%
A498
  Activity: 102.47%
UACC-62
  Activity: 84.48%
NCI-H226
  Activity: 97.47%
SF-268
  Activity: 100.46%
MDA-MB-468
  Activity: 94.32%
[2]
  Activity: 106.77%
NCI-H23
  Activity: 97.89%
OVCAR-8
  Activity: 94.44%
KM12
  Activity: 99.49%
NCI-H322M
  Activity: 113.73%
786-0
  Activity: 87.09%
SW-620
  Activity: 97.1%
SK-MEL-5
  Activity: 102.55%
TK-10
  Activity: 119.56%
SK-OV-3
  Activity: 98.68%
K562
  Activity: 79.96%
[3]
  Activity: 100.26%
RXF 393
  Activity: 95.61%
SF-539
  Activity: 100.6%
NCI/ADR-RES
  Activity: 101.67%
HCT-15
  Activity: 108.1%
MCF7
  Activity: 104.98%
MOLT-4
  Activity: 98.02%
M14
  Activity: 104.29%
OVCAR-5
  Activity: 103.98%
Malme-3M
  Activity: 117.74%
SN12C
  Activity: 98.08%
BT-549
  Activity: 139.44%
SNB-75
  Activity: 82.61%
NCI-H522
  Activity: 82.73%
HT-29
  Activity: 93.83%
HL-60(TB)
  Activity: 100.94%
UO-31
  Activity: 90.72%

## C=C(C)[C@H]1CC=C(C)[C@H]2[C@@H]1[C@H](c1ccccc1Br)O[C@@H]2C(=O)OCC
[1]
  IC50: > 100 µM

## C=C(C)[C@H]1CC=C(C)[C@@]2(O)[C@@H]1[C@H](c1ccccc1Br)O[C@@H]2C(=O)OC
[1]
  IC50: 5 µM

## C=C(C)[C@H]1CC(=O)C(C)=C2[C@@H](C(=O)OCC)O[C@@H](c3cccc(Br)c3)[C@@H]21
[1]
  IC50: 30 µM
